Measured values from ChEMBL document CHEMBL3414463, “Discovery of potent and selective 8-fluorotriazolopyridine c-Met inhibitors” (J Med Chem, 2015).
Each block holds one compound with its values, some of them ahead of it.

What was measured:
Liver microsome [1] = experiment: Stability in rat liver microsomes assessed as compound turnover rate; assay type: ADME
[2] = AUC (0 to infinity) in Sprague-Dawley rat at 2 mg/kg, po; assay type: ADME, organism-based; parameters: time infinity, dose 2 mg/kg, route oral; conditions: plasma
Outline: (§1)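 Male Sprague-Dawley rats given 2.0 mg/kg orally in 2% (w/v) hydroxypropylmethylcellulose, 1% (w/v) Tween 80 in water, pH 2.2 (adjusted with HCl or MSA). Some inhibitors instead used 10% (v/v) dimethylacetamide in the same vehicle.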

[3] = target: T1, Hepatocyte growth factor receptor (Homo sapiens, UniProt P08581); experiment: Inhibition of HGF-stimulated c-Met autophosphorylation in serum starved human PC3 cells pre-incubated for 1 hr followed by human recombinant HGF stimulation for 10 mins by quantitative electrochemiluminescence immunoassay; assay type: cell-based, PC-3
T1 sequence (P08581 whole entry): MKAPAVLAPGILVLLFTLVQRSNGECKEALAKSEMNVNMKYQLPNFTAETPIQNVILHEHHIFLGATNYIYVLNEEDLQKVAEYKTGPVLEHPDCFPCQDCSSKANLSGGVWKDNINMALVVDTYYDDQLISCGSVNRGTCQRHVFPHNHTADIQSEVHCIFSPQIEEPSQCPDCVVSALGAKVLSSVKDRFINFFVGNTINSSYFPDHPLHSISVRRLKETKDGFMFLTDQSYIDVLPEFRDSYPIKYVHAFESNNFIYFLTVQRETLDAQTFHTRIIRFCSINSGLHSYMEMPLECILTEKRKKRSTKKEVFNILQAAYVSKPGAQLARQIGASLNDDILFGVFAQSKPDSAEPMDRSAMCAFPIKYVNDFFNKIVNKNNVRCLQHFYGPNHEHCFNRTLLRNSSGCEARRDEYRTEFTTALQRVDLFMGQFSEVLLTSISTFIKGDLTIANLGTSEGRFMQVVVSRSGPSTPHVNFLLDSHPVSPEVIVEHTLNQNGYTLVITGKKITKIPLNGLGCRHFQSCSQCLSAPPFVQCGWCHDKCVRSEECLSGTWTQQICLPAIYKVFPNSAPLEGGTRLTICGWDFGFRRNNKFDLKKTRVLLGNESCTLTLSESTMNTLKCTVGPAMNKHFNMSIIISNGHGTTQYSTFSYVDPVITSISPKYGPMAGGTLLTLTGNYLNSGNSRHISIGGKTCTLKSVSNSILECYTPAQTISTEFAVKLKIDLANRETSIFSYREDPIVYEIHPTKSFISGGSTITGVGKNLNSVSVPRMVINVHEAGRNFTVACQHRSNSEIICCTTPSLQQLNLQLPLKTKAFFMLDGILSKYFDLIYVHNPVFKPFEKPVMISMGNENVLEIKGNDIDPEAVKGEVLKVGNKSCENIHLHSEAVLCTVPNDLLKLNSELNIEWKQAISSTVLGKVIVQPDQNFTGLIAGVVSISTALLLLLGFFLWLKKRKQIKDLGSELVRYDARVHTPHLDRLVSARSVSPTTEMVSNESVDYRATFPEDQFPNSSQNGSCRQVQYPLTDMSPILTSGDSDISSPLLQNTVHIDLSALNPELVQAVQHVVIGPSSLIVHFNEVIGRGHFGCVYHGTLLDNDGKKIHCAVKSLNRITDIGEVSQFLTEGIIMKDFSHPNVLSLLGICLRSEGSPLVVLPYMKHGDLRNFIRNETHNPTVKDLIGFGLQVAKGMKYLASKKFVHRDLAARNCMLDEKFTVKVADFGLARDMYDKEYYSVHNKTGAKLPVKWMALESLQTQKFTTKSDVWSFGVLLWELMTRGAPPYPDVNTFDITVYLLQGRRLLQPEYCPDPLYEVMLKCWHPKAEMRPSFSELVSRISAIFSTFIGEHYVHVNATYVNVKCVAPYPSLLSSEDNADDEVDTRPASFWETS
Outline: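 Serum-starved PC-3 cells (plated in high-glucose DMEM/10% FBS, then 16 h in low-glucose DMEM with 0.1% BSA) were treated with a 10-point inhibitor dilution for 1 h at 37 °C. Cells were then stimulated with 200 ng/mL recombinant human HGF for 10 min and lysed. Phospho-c-Met was captured with biotinylated anti-c-Met and 4G10 by electrochemiluminescence. IC50, n ≥ 2.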

[4] = target: T1, Hepatocyte growth factor receptor; experiment: Inhibition of recombinant c-Met kinase domain (unknown origin) incubated for 30 mins using gastrin peptide substrate by HTRF assay
Cytochrome P450 2D6 = Cytochrome P450 2D6 (Homo sapiens, UniProt P10635); experiment: Inhibition of CYP2D6 (unknown origin); assay type: ADME
Cytochrome P450 2D6, sequence (P10635 whole entry): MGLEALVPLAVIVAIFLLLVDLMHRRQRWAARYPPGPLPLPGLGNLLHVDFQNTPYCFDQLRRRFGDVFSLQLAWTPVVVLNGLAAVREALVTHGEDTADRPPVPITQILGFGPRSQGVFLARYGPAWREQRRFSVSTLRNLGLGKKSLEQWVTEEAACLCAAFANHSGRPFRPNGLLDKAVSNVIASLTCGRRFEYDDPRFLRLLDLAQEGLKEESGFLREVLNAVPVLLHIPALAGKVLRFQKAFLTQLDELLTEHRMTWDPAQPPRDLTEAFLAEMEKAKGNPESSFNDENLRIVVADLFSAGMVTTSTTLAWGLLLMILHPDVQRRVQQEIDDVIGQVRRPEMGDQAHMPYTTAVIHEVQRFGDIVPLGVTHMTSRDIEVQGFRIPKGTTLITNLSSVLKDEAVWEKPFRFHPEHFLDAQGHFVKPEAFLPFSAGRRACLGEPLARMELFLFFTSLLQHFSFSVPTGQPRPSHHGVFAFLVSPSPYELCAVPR

Cytochrome P450 3A4 = Cytochrome P450 3A4 (Homo sapiens, UniProt P08684); experiment: Inhibition of CYP3A4 (unknown origin); assay type: ADME
Cytochrome P450 3A4, sequence (P08684 whole entry): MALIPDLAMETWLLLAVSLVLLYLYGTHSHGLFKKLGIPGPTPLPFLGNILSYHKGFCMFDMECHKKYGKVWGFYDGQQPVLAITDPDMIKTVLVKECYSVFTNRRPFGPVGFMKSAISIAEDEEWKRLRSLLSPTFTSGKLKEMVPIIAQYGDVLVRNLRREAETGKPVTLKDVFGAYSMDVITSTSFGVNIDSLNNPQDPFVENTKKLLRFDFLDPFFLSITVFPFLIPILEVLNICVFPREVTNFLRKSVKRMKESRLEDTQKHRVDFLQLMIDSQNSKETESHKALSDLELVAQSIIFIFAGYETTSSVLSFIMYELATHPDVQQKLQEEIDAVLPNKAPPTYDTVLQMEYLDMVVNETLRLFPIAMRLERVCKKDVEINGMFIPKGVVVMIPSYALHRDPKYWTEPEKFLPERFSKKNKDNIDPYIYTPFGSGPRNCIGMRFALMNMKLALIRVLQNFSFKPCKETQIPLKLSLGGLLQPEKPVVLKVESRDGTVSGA

Liver microsome [5] = experiment: Stability in human liver microsomes assessed as compound turnover rate; assay type: ADME
[6] = Volume of distribution at steady state in Sprague-Dawley rat at 0.25 mg/kg, iv; assay type: ADME, organism-based; parameters: dose 0.25 mg/kg, route intravenous; conditions: in vivo, read-out: Vdss
Outline: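 Male Sprague-Dawley rats were given a single IV dose of 0.25 mg/kg. The vehicle was DMSO, or for some compounds 20% (w/v) hydroxypropyl β-cyclodextrin in water adjusted to pH 3.5 with MSA. NC marks cases where the terminal disposition rate constant could not be characterized for lack of slope.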

Liver microsome [7] = experiment: Drug metabolism in rat liver microsomes assessed as formation of (S)-2-(6-(1-(8-fluoro-6-(3-methylisoxazol-5-yl)-[1,2,4]triazolo[4,3-a]pyridin-3-yl)ethyl)quinolin-3-yloxy)acetic acid in presence of NADPH by LC-MS/MS method; assay type: ADME
Outline: (§2)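 Compound incubated with NADPH in mouse, rat, dog, monkey or human liver microsomes. Metabolites were identified by accurate mass spectrometry and MS/MS, and selected ion chromatograms were used to build metabolite profiles.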

Mus musculus [8] = experiment: Inhibition of human recombinant HGF-stimulated c-Met autophosphorylation in Balb/c mouse assessed as relative phospho c-Met level at 10 mg/kg, po administered as single dose and measured 1 hr before mouse sacrifice by electrochemiluminescence immunoassay; assay type: functional; parameters: scale not given: the % may be the effect or the level left
Outline: (§3)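 Mice received a single 10 mg/kg oral dose. Human recombinant HGF (12 μg) was given IV at 1, 3, 6, 9, 12 or 24 h postdose, and liver was harvested 5 min later. Liver phospho-c-Met was measured by electrochemiluminescent immunoassay. Mean ± SD, n = 3; ANOVA with Bonferroni/Dunn test versus HGF control.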

Liver microsome [9] = experiment: Drug metabolism in human liver microsomes assessed as formation of (S)-2-(6-(1-(8-fluoro-6-(3-methylisoxazol-5-yl)-[1,2,4]triazolo[4,3-a]pyridin-3-yl)ethyl)quinolin-3-yloxy)ethanol in presence of NADPH by LC-MS/MS method; assay type: ADME; outline: as §2
Mus musculus [10] = experiment: Inhibition of human recombinant HGF-stimulated c-Met autophosphorylation in Balb/c mouse assessed as relative phospho c-Met level at 10 mg/kg, po administered as single dose and measured 9 hrs before mouse sacrifice by electrochemiluminescence immunoassay; assay type: functional; parameters: scale not given: the % may be the effect or the level left; outline: as §3
Liver microsome [11] = experiment: Drug metabolism in dog liver microsomes assessed as formation of (S)-2-(6-(1-(8-fluoro-6-(3-methylisoxazol-5-yl)-[1,2,4]triazolo[4,3-a]pyridin-3-yl)ethyl)quinolin-3-yloxy)ethanol in presence of NADPH by LC-MS/MS method; assay type: ADME, Canis lupus familiaris; outline: as §2
Mus musculus [12] = experiment: Inhibition of human recombinant HGF-stimulated c-Met autophosphorylation in Balb/c mouse assessed as relative phospho c-Met level at 10 mg/kg, po administered as single dose and measured 24 hrs before mouse sacrifice by electrochemiluminescence immunoassay; assay type: functional; parameters: scale not given: the % may be the effect or the level left; outline: as §3
[13] = Drug metabolism in monkey liver microsomes assessed as formation of (S)-2-(6-(1-(8-fluoro-6-(3-methylisoxazol-5-yl)-[1,2,4]triazolo[4,3-a]pyridin-3-yl)ethyl)quinolin-3-yloxy)ethanol in presence of NADPH by LC-MS/MS method; assay type: ADME, Macaca mulatta; conditions: rhesus monkey; outline: as §2
[14] = Drug metabolism in monkey liver microsomes assessed as formation of (S)-2-(6-(1-(8-fluoro-6-(3-methylisoxazol-5-yl)-[1,2,4]triazolo[4,3-a]pyridin-3-yl)ethyl)quinolin-3-yloxy)acetic acid in presence of NADPH by LC-MS/MS method; assay type: ADME, Macaca mulatta; conditions: rhesus monkey; outline: as §2
Liver microsome [15] = experiment: Drug metabolism in dog liver microsomes assessed as formation of (S)-2-(6-(1-(8-fluoro-6-(3-methylisoxazol-5-yl)-[1,2,4]triazolo[4,3-a]pyridin-3-yl)ethyl)quinolin-3-yloxy)acetic acid in presence of NADPH by LC-MS/MS method; assay type: ADME, Canis lupus familiaris; outline: as §2
Rattus norvegicus [16] = experiment: AUC (0 to infinity) in Sprague-Dawley rat at 0.25 mg/kg, iv; assay type: ADME, organism-based, Plasma; parameters: dose 0.25 mg/kg, route intravenous, time infinity; conditions: in vivo
[17] = Drug metabolism in mouse liver microsomes assessed as formation of (S)-2-(6-(1-(8-fluoro-6-(3-methylisoxazol-5-yl)-[1,2,4]triazolo[4,3-a]pyridin-3-yl)ethyl)quinolin-3-yloxy)acetic acid in presence of NADPH by LC-MS/MS method; assay type: ADME; outline: as §2
[18] = Drug metabolism in mouse liver microsomes assessed as formation of (S)-2-(6-(1-(8-fluoro-6-(3-methylisoxazol-5-yl)-[1,2,4]triazolo[4,3-a]pyridin-3-yl)ethyl)quinolin-3-yloxy)ethanol in presence of NADPH by LC-MS/MS method; assay type: ADME; outline: as §2
Mus musculus [19] = experiment: Inhibition of human recombinant HGF-stimulated c-Met autophosphorylation in Balb/c mouse assessed as relative phospho c-Met level at 10 mg/kg, po administered as single dose and measured 3 hrs before mouse sacrifice by electrochemiluminescence immunoassay; assay type: functional; parameters: scale not given: the % may be the effect or the level left; outline: as §3
[20] = Oral bioavailability in Sprague-Dawley rat at 2 mg/kg; assay type: ADME, organism-based; conditions: in vivo; outline: as §1
Liver microsome [21] = experiment: Drug metabolism in rat liver microsomes assessed as formation of (S)-2-(6-(1-(8-fluoro-6-(3-methylisoxazol-5-yl)-[1,2,4]triazolo[4,3-a]pyridin-3-yl)ethyl)quinolin-3-yloxy)ethanol in presence of NADPH by LC-MS/MS method; assay type: ADME; outline: as §2
Mus musculus [22] = experiment: Inhibition of human recombinant HGF-stimulated c-Met autophosphorylation in Balb/c mouse assessed as relative phospho c-Met level at 10 mg/kg, po administered as single dose and measured 12 hrs before mouse sacrifice by electrochemiluminescence immunoassay; assay type: functional; parameters: scale not given: the % may be the effect or the level left; outline: as §3
Mus musculus [23] = experiment: Inhibition of human recombinant HGF-stimulated c-Met autophosphorylation in Balb/c mouse assessed as relative phospho c-Met level at 10 mg/kg, po administered as single dose and measured 6 hrs before mouse sacrifice by electrochemiluminescence immunoassay; assay type: functional; parameters: scale not given: the % may be the effect or the level left; outline: as §3
[24] = Half life in Sprague-Dawley rat at 0.25 mg/kg, iv; assay type: ADME, organism-based; parameters: dose 0.25 mg/kg, route intravenous; conditions: in vivo
Rattus norvegicus [25] = experiment: Clearance in Sprague-Dawley rat at 0.25 mg/kg, iv; assay type: ADME, organism-based; parameters: dose 0.25 mg/kg, route intravenous; conditions: in vivo
Liver microsome [26] = experiment: Unbound clearance rat liver microsomes at 1 uM in presence of NADPH by LC-MS/MS method; assay type: ADME
Outline: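 Aliquots were taken at 0, 10, 20, 30 and 40 min, quenched with an equal volume of acetonitrile, centrifuged and analysed by LC/MS/MS.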

Liver microsome [27] = experiment: Drug metabolism in human liver microsomes assessed as formation of (S)-2-(6-(1-(8-fluoro-6-(3-methylisoxazol-5-yl)-[1,2,4]triazolo[4,3-a]pyridin-3-yl)ethyl)quinolin-3-yloxy)acetic acid in presence of NADPH by LC-MS/MS method; assay type: ADME; outline: as §2

Stability (Liver microsome [1]): Stable
AUC(0-inf) [2]: > 386 µM·h
IC50 [3]: 13 nM
IC50 [4]: 12 nM
inhibition (INH) (Cytochrome P450 2D6): Not Active
inhibition (INH) (Cytochrome P450 3A4): Not Active
Stability (Liver microsome [5]): Stable
SMILES: COc1cnc2ccc(C(F)(F)c3nnc4c(F)cc(-c5cnn(C)c5)cn34)cc2c1

Vd [6]: 4.9 L/kg
Drug metabolism (Liver microsome [7]): metabolite_detected
Drug metabolism (Liver microsome [9]): metabolite_detected
Drug metabolism (Liver microsome [11]): metabolite_detected
Drug metabolism [13]: metabolite_detected
Drug metabolism [14]: metabolite_detected
IC50 [3]: 5 nM
Drug metabolism (Liver microsome [15]): metabolite_detected
AUC (Rattus norvegicus [16]): 3.1 µM·h
Drug metabolism [17]: metabolite_detected
Drug metabolism [18]: metabolite_detected
IC50 [4]: 1 nM
bioavailability [20]: 46%
Drug metabolism (Liver microsome [21]): metabolite_detected
half-life [24]: 4.2 h
CL (Rattus norvegicus [25]): 9.5 mL/min/kg
CL free (Liver microsome [26]): 417 mL/min/kg
Drug metabolism (Liver microsome [27]): metabolite_detected
SMILES: COCCOc1cnc2ccc([C@H](C)c3nnc4c(F)cc(-c5cc(C)no5)cn34)cc2c1
Activity (Mus musculus [8]): 96%
Activity (Mus musculus [10]): 64%
Activity (Mus musculus [12]): 27%
Activity (Mus musculus [19]): 99%
Activity (Mus musculus [22]): 47%
Activity (Mus musculus [23]): 94%
